# TAAR1 antag = human TAAR1 antagonists, primary screen, Fluo-8 calcium fluorescence, CHO RD-HGA16 cells | antagonist | 360,000 compounds, 1.5% hits | Trace amine-associated receptor 1 (Homo sapiens), Q96RJ0 | inhibition, % at 3 µM;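 active means inhibition above a per-plate cutoff, the mean inhibition of test compounds on that plate plus 3 SD, cut at about 49% in these data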;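 further: 0% = DMSO plus EC80 beta-PEA response and 100% = DMSO alone without agonist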
#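 test system = CHO RD-HGA16 cells bearing hTAAR1 | replication = singlicate | controls = DMSO-only wells and EC80 β-PEA-stimulated wells | reagent = EC80 β-phenethylamine stimulus | read-out basis = percent inhibition of PEA-evoked calcium signal, max/basal emission ratio | schedule = seeding 17-24 h prior, 75-min 37 °C, 30-min RT dye loading | signal = kinetic Fluo-8 calcium fluorescence measurement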
# OX1R antag-1 = antagonists of human orexin 1 receptor (OX1R). Orexin/Hypocretin receptor type 1 (Homo sapiens), O43613. OX1R-expressing cells, FRET antagonist read-out. inhibition, % at 6.6 µM. 330,000 compounds, 1.8% hits. AID 485270, 2010; in the data active means inhibition mostly above about 38%, no sharp cut-off; inactive means mostly below about 40%;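 further: 0% = agonist challenge alone and 100% = reference antagonist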
# Target sequence (O43613 whole entry, looked up): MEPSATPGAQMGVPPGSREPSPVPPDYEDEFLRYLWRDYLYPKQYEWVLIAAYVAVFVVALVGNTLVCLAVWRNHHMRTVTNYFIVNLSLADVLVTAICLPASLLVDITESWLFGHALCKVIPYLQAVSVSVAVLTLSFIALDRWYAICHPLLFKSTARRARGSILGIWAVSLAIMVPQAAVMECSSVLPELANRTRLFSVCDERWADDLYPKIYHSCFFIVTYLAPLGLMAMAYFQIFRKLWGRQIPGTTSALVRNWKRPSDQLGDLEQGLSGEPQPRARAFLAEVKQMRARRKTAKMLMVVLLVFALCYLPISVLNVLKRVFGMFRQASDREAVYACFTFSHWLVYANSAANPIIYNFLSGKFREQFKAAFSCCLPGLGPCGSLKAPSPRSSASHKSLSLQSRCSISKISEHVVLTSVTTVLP
# TAAR1 agonist = human TAAR1 agonists, primary screen, Fluo-8 calcium fluorescence, CHO RD-HGA16 cells. Trace amine-associated receptor 1 (Homo sapiens), Q96RJ0. vehicle wells 0%, saturating PEA agonist 100%. activation, % at 3 µM. 360,000 compounds, 0.99% hits;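 active means activation above the mean activation of all test compounds in the run plus 3 SD, cut at about 38% in these data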
#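 Benchmarks: low control DMSO, high control PEA (EC100); System: CHO RD-HGA16 cells carrying human TAAR1 plus Gα16; Detection: Fluo-8 fluorescence, 5 s baseline then 140 s kinetic read; Schedule: 17-24 h plating, Fluo-8 75 min 37 °C, 30 min RT; Read-out basis: % activation from peak over basal fluorescence ratio, DMSO-to-PEA scaled.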
# OX1R antag-2 = OX1R (HCRTR1) antagonists, primary screen, fluorescence, CHO/OX1R cells, Fluo-8 calcium, orexin A; Orexin/Hypocretin receptor type 1 (Homo sapiens), O43613; Fluo-8 calcium fluorescence; inhibition, % at 5 µM; 330,000 compounds, 0.43% hits; AID 434989, 2010;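 active means inhibition above its plate's threshold, mean inhibition of all tested compounds on the plate plus 3 SD, cut at about 37% in these data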;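 further: 0% = orexin A challenge wells and 100% = SB-334867-A antagonist wells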
# CHO parental Ca = ATP-evoked calcium signal inhibitors, parental CHO, primary screen, counter-screen for OX1R antagonist project, cell-based, fluorescence, Fluo-8 calcium dye. inhibition, % at 5.6 µM. 330,000 compounds, 0.63% hits. parental CHO-K1, ATP-induced calcium, Fluo-8 fluorescence. AID 463079, 2010;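 active means inhibition above that plate's mean sample inhibition plus 3 SD, cut at about 26% in these data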;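 further: 0% = ATP-challenged DMSO wells and 100% = DMSO wells without ATP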
#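 material = parental CHO cells | also added = ATP as calcium-mobilizing challenge | dosing = single point at 5.6 µM | detection = intracellular calcium via Fluo-8 no-wash fluorescent dye | read-out = % inhibition | benchmarks = low control ATP plus DMSO, high control DMSO only | repeats = one well per compound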
# Numbers without * were called inactive; x = no result given. A selection: hits, their analogues and other compounds. The true share with any hit is near 4%.
SMILES,TAAR1 antag,OX1R antag-1,TAAR1 agonist,OX1R antag-2,CHO parental Ca
Cc1ccccc1SCC(=O)OCC(=O)Nc1sccc1C(N)=O,49.0*,29.0,16.0,23.7,23.4
COc1ccc(NC(=O)N(O)C2(C#N)CCCCC2)cc1,10.4,x,1.3,x,x
O=C(Nc1ccc(Cl)cc1)Nc1nc(-c2ccccc2O)cs1,4.2,46.2,10.6,41.2*,73.9*
COc1ccc(-c2csc(NC(=O)c3ccco3)n2)cc1,5.8,28.7,10.6,-30.6,-19.0
COc1ccc(C(=O)Nc2ccc(Cl)c(S(=O)(=O)N3CCOCC3)c2)cc1,61.0*,23.7,20.8,43.0*,15.5
COc1ccccc1-c1cccc(-c2nc(C(=O)Nc3nccs3)cc3c2[C@@H](CCO)N(C(C)=O)C3)c1,54.3*,x,19.8,x,x
Cc1ccc(C)c(C(O)c2ncc(-c3cccc(F)c3)[nH]2)c1 (stereo not given),16.6,x,6.0,x,x
O=C(CN1CCN(C/C=C/c2ccccc2)CC1)NC(=O)NC1CCCCC1,-19.7,33.1,2.1,-17.6,-12.8
COC(=O)[C@]1(Cc2ccccc2)NC=C(C(=O)c2ccc(F)cc2)[C@@H]1c1ccccc1,4.5,x,0.7,x,x
COc1ccc(-c2ccnc3cc(C(=O)O)nn23)cc1,0.0,56.8*,0.7,-18.8,6.1
O=C(Nc1ccc(CSc2ccccc2)cc1)c1ccccc1,17.7,11.8,10.9,-6.6,18.1
C[C@@H]1CN([C@H](C)CO)C(=O)CCCn2nncc2CO[C@H]1CN(C)C(=O)Nc1ccc2c(c1)OCCO2,-15.6,x,0.3,x,x
CCOC(=O)C1=C(COC(=O)/C=C/c2ccccc2F)NC(=O)NC1C (stereo not given),55.9*,16.4,22.9,10.1,-16.4
O=C(CC(=O)c1ccccc1)CC(O)(C=Cc1ccccc1)c1ccccc1 (stereo not given),50.8*,x,7.1,x,x
COc1ccc(OCC(=O)NNC(=S)NC(=O)C2CC2)cc1,-5.3,x,1.6,x,x
CN(C)c1cccc2c1C(=O)c1ccccc1C2=O,-18.6,45.9*,-1.7,-13.4,-13.3
Cc1cc(/C=C2\C(=N)N3N=C(S(C)(=O)=O)SC3=NC2=O)c(C)n1Cc1ccccc1,-6.4,57.9*,2.3,-2.1,-0.5
COc1ccc(-c2csc(Nc3ccc(S(=O)(=O)Nc4cc(C)on4)cc3)n2)cc1C,49.0*,24.5,11.7,7.7,-22.1
Nc1cccc(N2C(=O)c3cccc4c(N)ccc(c34)C2=O)c1,20.4,9.9,25.0,15.6,19.6
CCOC(=O)[C@]12CCCC=C1N(Cc1cccc3ccccc13)C(=O)[C@H](CC(=O)NCc1ccc(OC)c(OC)c1)C2,30.9,x,0.2,x,x
Cc1cccc(N2CCN(C(=O)NCc3ccc(F)cc3)CC2)c1C,7.4,5.6,1.5,-21.1,-18.3
OCC1OC(c2ccc(O)cc2O)C(O)C1O (stereo not given),-8.3,x,0.1,x,x
Cc1cc(/C=N/NC(N)=S)c(O)c(/C=N/NC(N)=S)c1,8.9,45.1,49.7*,-4.1,-3.0
Cc1nn(CCCC(=O)NCCc2ccccc2)c(=O)c2nn(-c3ccccc3)c(C)c12,-36.2,19.4,-1.3,-24.2,-24.8
COc1cccc(-c2nc(-c3ccc(NC(=O)c4cccnc4)cc3)no2)c1,3.4,26.4,3.0,-16.3,-22.7
SMILES,TAAR1 antag,OX1R antag-1,TAAR1 agonist,OX1R antag-2,CHO parental Ca
COc1ccc(-n2nc(C(=O)NCC(=O)NC3CCCCCC3)c3ccccc3c2=O)cc1OC,49.9*,13.3,10.4,-28.7,-13.9
CN(CC(=O)Nc1ccc(F)cc1)C(=O)COc1ccccc1Cc1ccccc1,41.7,7.2,3.0,-26.0,-10.6
Cc1ccc(NC(=O)/C(C#N)=C/c2cn(CC(=O)NCc3ccco3)c3ccccc23)cc1C,-13.6,22.7,1.2,-9.8,-0.4
O=C(Nc1ccncc1)c1ccc2c(c1)S(=O)(=O)c1ccccc1C2=O,52.3*,75.1*,37.9*,-10.5,0.3
CN1Cc2sc(NC(=S)NC(=O)c3ccccc3)c(C#N)c2CC1(C)C,9.8,25.2,13.2,40.3*,34.0*
Cc1cc(NC(=O)CC2Oc3ccccc3NC2=O)ccc1Br (stereo not given),17.0,1.4,6.3,-19.7,-10.5
Cc1c(C(=O)NCc2ccc3c(c2)OCO3)oc2ccccc12,4.0,45.0*,9.2,-3.3,-8.6
COc1ccc(-c2cc(C3CCN(Cc4cccc(C(F)(F)F)c4)CC3)[nH]n2)cc1,-25.8,9.0,10.7,-34.5,-29.1
CCOC(=O)c1c(NC(=O)COC(=O)CC(NC(C)=O)c2ccccc2)sc(C(=O)NC)c1C (stereo not given),-10.2,20.4,0.0,-30.5,-10.1
O=S(=O)(CS(=O)(=O)c1ccc(Br)cc1)c1ccc(Br)cc1,-7.5,x,-0.8,x,x
O=C(NCCc1ccccc1)C1=COCCO1,1.6,13.2,-0.3,-9.1,6.6
COc1ccc(/C=C/C(=O)OCC(=O)NC2CCCC2)cc1OC,10.4,15.8,1.3,-2.3,-3.0
Cc1c(C(=O)OCC(=O)Nc2ccc(S(N)(=O)=O)cc2)oc2c1ccc1ccccc12,4.5,22.2,2.2,4.5,40.9*
N#CC1C(=O)c2ccccc2C1c1ccccc1 (stereo not given),66.7*,x,9.7,x,x
OCc1cccc(-c2cnc3c(Nc4cccc(OC(F)(F)C(F)F)c4)nccn23)c1,59.9*,x,4.7,x,x
N#Cc1ccc(OCCCN2CCC(C(O)(C3=CCCC3)c3ccccc3)CC2)cc1 (stereo not given),3.3,x,18.9,x,x
COC(=O)c1c(C)oc2ccc(N(C(=O)c3ccncc3)S(=O)(=O)c3ccc4ccccc4c3)cc12,49.9*,19.3,2.1,-16.8,-13.2
Cc1nc2cc(-c3sccc3-n3cccc3)nn2c(C)c1C,-4.7,52.1*,0.2,-29.5,-20.9
CC(=O)Nc1cc(-c2ccccc2)cn2c(-c3cccc(C(C)=O)c3)cnc12,49.3*,x,-1.0,x,x
Cc1ccc(S(=O)(=O)N2CCOCC2)cc1C(=O)NCc1ccccc1CN1CCCC1,10.8,3.8,2.6,-24.4,-3.1
O=C(O)c1ccc(NCc2cccnc2)c([N+](=O)[O-])c1,-15.1,54.5*,0.2,-3.5,2.5
CC(C)c1[nH]nc2c1C(c1ccccc1)NC2=O (stereo not given),-3.6,x,3.4,x,x
CN(CC(=O)Nc1cccc(F)c1)CC(=O)Nc1ccccc1[N+](=O)[O-],7.3,10.1,5.8,-1.0,7.7
O=C(COC(=O)c1ccc([N+](=O)[O-])s1)NCCc1ccccc1,x,27.2*,x,-9.8,-12.1
